Test results taken from ChEMBL document CHEMBL3286287, “Identification of a new selective dopamine D4 receptor ligand” (Bioorg Med Chem, 2014).

Key:
D(1B) dopamine receptor = D(1B) dopamine receptor (Homo sapiens, UniProt P21918); experiment: Displacement of [3H]SCH23390 from human dopamine D5 receptor by PDSP assay; conditions: for inhibition: concentration not given here
D(2) dopamine receptor = D(2) dopamine receptor (Homo sapiens, UniProt P14416); experiment: Displacement of [3H]N-methylspiperone from human dopamine D2 receptor by PDSP assay
Chain of D(2) dopamine receptor (P14416 whole entry): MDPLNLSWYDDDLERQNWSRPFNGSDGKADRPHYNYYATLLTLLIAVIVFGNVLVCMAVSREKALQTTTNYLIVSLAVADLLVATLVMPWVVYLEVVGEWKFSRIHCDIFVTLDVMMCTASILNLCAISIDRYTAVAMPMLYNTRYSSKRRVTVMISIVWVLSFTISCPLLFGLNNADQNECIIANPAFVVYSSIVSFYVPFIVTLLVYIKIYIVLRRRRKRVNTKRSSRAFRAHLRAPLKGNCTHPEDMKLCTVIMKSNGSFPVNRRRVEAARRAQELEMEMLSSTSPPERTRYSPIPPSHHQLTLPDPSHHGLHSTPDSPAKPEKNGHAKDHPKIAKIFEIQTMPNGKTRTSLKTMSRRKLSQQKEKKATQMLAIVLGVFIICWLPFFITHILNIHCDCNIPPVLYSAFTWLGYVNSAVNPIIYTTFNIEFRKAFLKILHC

D(4) dopamine receptor = target: T1, D(4) dopamine receptor (Rattus norvegicus, UniProt P30729); experiment: Displacement of [3H]N-methylspiperone from rat dopamine D4 receptor by PDSP assay
T1 sequence (P30729 whole entry): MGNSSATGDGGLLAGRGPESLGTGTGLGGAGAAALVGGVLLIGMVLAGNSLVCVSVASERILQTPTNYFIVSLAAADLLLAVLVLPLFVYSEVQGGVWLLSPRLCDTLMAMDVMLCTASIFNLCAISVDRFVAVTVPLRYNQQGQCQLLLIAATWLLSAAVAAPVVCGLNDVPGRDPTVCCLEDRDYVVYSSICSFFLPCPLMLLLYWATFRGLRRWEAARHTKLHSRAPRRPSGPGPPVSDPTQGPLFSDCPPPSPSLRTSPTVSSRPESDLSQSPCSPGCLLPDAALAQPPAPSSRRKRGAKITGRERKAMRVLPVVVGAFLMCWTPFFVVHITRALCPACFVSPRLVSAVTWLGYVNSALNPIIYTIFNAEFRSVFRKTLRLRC

[1] = Selectivity ratio of Ki for human dopamine D3 receptor to Ki for rat dopamine D4 receptor
[2] = Selectivity ratio of Ki for human dopamine D2 receptor to Ki for rat dopamine D4 receptor
D(3) dopamine receptor = D(3) dopamine receptor (Homo sapiens, UniProt P35462); experiment: Displacement of [3H]N-methylspiperone from human dopamine D3 receptor by PDSP assay
Chain of D(3) dopamine receptor (P35462 whole entry): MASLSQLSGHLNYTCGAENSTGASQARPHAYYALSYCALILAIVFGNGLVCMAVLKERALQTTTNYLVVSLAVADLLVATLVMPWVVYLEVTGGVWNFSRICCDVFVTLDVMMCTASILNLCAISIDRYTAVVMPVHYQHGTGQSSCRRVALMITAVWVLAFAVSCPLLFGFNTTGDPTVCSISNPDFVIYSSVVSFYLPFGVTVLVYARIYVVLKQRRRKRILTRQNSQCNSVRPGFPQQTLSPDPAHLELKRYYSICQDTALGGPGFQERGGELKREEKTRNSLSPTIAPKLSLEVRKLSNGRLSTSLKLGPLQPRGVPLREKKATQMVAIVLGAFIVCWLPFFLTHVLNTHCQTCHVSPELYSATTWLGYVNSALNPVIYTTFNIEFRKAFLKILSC

D(1A) dopamine receptor = D(1A) dopamine receptor (Homo sapiens, UniProt P21728); experiment: Displacement of [3H]SCH23390 from human dopamine D1 receptor by PDSP assay; conditions: for inhibition: concentration not given here
Chain of D(1A) dopamine receptor (P21728 whole entry): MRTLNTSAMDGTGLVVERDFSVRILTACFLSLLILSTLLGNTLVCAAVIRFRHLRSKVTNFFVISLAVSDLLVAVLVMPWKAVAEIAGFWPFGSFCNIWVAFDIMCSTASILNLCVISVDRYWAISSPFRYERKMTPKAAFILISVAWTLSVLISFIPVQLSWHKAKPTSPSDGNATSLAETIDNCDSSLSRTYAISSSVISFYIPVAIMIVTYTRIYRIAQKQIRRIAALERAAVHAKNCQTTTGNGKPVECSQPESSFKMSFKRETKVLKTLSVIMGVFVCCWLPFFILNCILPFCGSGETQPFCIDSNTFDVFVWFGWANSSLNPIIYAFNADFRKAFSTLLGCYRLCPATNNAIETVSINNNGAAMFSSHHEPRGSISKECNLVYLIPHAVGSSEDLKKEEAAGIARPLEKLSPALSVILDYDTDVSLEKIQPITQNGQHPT

[3] = target: 5-hydroxytryptamine receptor 2A (Rattus norvegicus, UniProt P14842); experiment: Displacement of [3H]ketanserin from rat 5-HT2A receptor by PDSP assay
Chain of 5-hydroxytryptamine receptor 2A (P14842 whole entry): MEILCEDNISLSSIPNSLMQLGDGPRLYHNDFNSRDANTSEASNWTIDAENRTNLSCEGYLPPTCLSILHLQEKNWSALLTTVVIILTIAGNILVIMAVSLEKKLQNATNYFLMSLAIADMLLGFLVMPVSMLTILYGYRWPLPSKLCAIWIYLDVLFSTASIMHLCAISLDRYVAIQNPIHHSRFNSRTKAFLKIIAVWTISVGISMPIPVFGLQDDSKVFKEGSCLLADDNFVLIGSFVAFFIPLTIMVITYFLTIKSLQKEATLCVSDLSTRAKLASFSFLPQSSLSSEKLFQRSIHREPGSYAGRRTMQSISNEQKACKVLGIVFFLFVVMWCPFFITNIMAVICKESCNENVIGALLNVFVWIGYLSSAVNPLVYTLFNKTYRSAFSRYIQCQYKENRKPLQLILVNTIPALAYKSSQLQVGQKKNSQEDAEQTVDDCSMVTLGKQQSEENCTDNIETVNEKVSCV
Outline: (§1)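 Ki values were determined by the NIMH Psychoactive Drug Screening Program using radioligand displacement. Compounds first went through a primary assay.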

[4] = target: Sigma non-opioid intracellular receptor 1 (Homo sapiens, UniProt Q99720); experiment: Binding affinity to sigma-1 receptor (unknown origin) by PDSP assay
Chain of Sigma non-opioid intracellular receptor 1 (Q99720 whole entry): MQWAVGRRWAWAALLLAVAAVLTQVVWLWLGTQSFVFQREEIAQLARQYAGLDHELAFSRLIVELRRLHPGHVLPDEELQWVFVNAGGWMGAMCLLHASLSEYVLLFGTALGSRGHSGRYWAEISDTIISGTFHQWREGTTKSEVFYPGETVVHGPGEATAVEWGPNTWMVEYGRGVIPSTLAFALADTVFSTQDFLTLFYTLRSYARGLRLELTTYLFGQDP

[5] = target: T2, 5-hydroxytryptamine receptor 2C (Rattus norvegicus, UniProt P08909); experiment: Displacement of [3H]mesulergine from rat 5-HT2C receptor by PDSP assay; outline: as §1
T2 sequence (P08909 whole entry): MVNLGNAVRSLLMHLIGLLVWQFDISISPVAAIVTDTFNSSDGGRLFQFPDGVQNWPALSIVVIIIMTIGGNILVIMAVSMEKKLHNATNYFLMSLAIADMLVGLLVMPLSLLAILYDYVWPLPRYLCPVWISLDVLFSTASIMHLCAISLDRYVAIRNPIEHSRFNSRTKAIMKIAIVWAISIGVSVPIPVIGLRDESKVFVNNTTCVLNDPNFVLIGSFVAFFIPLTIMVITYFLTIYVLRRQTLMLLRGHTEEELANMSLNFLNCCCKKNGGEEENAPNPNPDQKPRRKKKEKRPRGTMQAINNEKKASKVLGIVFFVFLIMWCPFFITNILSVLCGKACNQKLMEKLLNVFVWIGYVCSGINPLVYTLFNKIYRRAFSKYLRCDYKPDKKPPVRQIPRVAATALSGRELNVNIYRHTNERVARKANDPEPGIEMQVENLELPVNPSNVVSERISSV

[6] = Binding affinity to sigma-2 receptor (unknown origin) by PDSP assay; design: species or system Homo sapiens
[7] = target: 5-hydroxytryptamine receptor 7 (Homo sapiens, UniProt P34969); experiment: Displacement of [3H]LSD from human 5-HT7 receptor by PDSP assay
Chain of 5-hydroxytryptamine receptor 7 (P34969 whole entry): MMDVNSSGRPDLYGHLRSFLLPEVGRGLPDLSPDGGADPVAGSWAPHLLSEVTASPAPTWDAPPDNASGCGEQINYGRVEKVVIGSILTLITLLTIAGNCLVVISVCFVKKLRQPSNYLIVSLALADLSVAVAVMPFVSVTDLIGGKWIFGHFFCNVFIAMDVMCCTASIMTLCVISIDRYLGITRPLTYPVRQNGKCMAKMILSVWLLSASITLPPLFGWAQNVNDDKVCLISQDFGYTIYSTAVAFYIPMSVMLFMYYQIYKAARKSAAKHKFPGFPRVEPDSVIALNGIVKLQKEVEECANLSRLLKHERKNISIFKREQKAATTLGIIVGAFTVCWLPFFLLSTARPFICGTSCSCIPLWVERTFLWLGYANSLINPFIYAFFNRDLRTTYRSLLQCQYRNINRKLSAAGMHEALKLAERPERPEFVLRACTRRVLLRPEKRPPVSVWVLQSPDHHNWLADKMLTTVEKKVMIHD

Chain of D(1B) dopamine receptor (P21918 whole entry): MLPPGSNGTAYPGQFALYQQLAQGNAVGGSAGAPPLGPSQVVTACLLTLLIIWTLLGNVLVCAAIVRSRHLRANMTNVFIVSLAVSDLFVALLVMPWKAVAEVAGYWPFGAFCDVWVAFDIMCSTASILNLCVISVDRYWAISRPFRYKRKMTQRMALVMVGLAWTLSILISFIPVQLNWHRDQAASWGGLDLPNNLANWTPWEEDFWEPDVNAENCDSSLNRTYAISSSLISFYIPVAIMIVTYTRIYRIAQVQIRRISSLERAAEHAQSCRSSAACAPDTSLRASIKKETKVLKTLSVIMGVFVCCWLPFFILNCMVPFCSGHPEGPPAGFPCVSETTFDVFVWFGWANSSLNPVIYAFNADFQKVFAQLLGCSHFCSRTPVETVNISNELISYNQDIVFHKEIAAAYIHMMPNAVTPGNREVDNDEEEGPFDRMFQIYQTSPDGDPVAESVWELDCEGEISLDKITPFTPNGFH

Row | Ki (D(1B) dopamine receptor) | Ki (D(2) dopamine receptor) | Ki (D(4) dopamine receptor; read-out: Ki) | Ratio Ki [1] | Ratio Ki [2] | Ki (D(3) dopamine receptor; read-out: Ki) | Ki (D(1A) dopamine receptor; read-out: Ki) | SMILES | inhibition (D(1B) dopamine receptor) | further results
1 | > 10 µM | 3.96 µM | 0.145 µM | 1.5 | 27.3 | 0.18 µM | 1.17 µM | Clc1ccc(N2CCN(CCCc3nc4ccccc4o3)CC2)cc1 |  | 
2 | 3.22 µM |  |  | 28.1 | 32.1 |  | 0.265 µM | Fc1ccc(SCCCN2CCN(c3ccccn3)CC2)cc1 |  | 
3 |  |  | 0.0175 µM |  |  |  |  | O=C(CCCN1CCN(c2ccc(Cl)cc2)CC1)c1ccc(F)cc1 |  | 
4 | 2.81 µM |  |  | 48.5 | 24.3 |  | 0.052 µM | Fc1ccc(SCCCN2CCN(c3ccc(Cl)cc3)CC2)cc1 |  | 
5 | > 10 µM |  |  | 6.9 | 74.9 | 0.214 µM | 1.27 µM | Clc1ccc(N2CCN(CCCc3nc4ccccc4s3)CC2)cc1 |  | 
6 | 2.58 µM | 1.05 µM |  | 170 | 951 | 0.187 µM | 0.26 µM | Cc1ccc(N2CCN(CCCOc3ccc(F)cc3)CC2)nc1 |  | 
7 |  | 1.54 µM | 0.0061 µM | 406 | 253 | 2.48 µM | 0.641 µM | O=C1c2ccc(F)cc2CC1CCN1CCN(c2ccc(Cl)cc2)CC1 (centres undefined) | < 50% | 
8 | > 10 µM | 1.09 µM | 0.012 µM | 29.6 | 91 | 0.355 µM | 2.34 µM | FC(F)(F)c1ccc(OCCCN2CCN(c3ccccn3)CC2)cc1 |  | 
9 |  | 0.635 µM | 0.013 µM | 103 | 48.8 | 1.34 µM |  | [O-][S+](CCCN1CCN(c2ccc(Cl)cc2)CC1)c1ccc(F)cc1 (centres undefined) | < 50% | inhibition (D(1A) dopamine receptor): < 50%
10 | > 10 µM | 3.11 µM | 0.24 µM | 0.5 | 13 | 0.119 µM | 7.94 µM | Clc1ccc(N2CCN(CCCCCc3nc4ccccc4o3)CC2)cc1 |  | 
11 | 2.68 µM |  |  |  |  |  | 0.135 µM | Fc1ccc(OCCCN2CCN(c3ccc(Cl)cc3)CC2)cc1 |  | 
12 |  | > 10 µM | 0.036 µM | 126 |  | 4.53 µM | 1.7 µM | O=C1c2ccccc2CC1CCN1CCN(c2ccc(Cl)cc2)CC1 (centres undefined) | < 50% | Ki (D(1A) dopamine receptor; read-out: pKi (converted)): 0.389 µM
13 |  |  |  | 7.8 | 54.8 | 0.031 µM | 1.9 µM | Clc1ccc(N2CCN(CCCCc3nc4ccccc4s3)CC2)cc1 |  | 
14 | 2.16 µM | 1.11 µM | 0.02 µM | 8.5 | 55.3 | 0.17 µM | 0.222 µM | Cc1ccc(N2CCN(CCCSc3ccc(F)cc3)CC2)nc1 |  | 
15 |  |  | 2.4 µM | 0.3 | > 4.2 |  |  | Clc1ccc(N2C[C@H]3C[C@@H]2CN3CCCc2cc3ccccc3o2)cc1 | < 50% | inhibition (D(1A) dopamine receptor): < 50%

The next lines start with the molecule.

Row | SMILES | Ki (D(1B) dopamine receptor) | Ki (D(2) dopamine receptor) | Ki (D(4) dopamine receptor; read-out: Ki) | Ratio Ki [1] | Ratio Ki [2] | Ki (D(3) dopamine receptor; read-out: Ki) | Ki (D(1A) dopamine receptor; read-out: Ki) | inhibition (D(1B) dopamine receptor) | further results
16 | Fc1ccc(CCCCN2CCN(c3ccccn3)CC2)cc1 | 1.45 µM |  |  |  |  |  |  |  | 
17 | Clc1ccc(N2CCN(CCCCc3nc4ccccc4o3)CC2)cc1 |  |  | 0.0306 µM | 1.1 |  | 0.033 µM |  | < 50% | inhibition (D(1A) dopamine receptor): < 50%
18 | Cc1ccc(N2CCN(CCCCc3ccc(F)cc3)CC2)nc1 | 3.26 µM |  |  |  |  |  | 0.521 µM |  | 
19 | Clc1ccc(N2CCN(CCCc3cc4ccccc4o3)CC2)cc1 |  | 1.98 µM | 0.0789 µM | 29 | 25.1 | 2.29 µM | 1.41 µM | < 50% | 
20 | Fc1ccc(SCCCN2CCN(c3ncccn3)CC2)cc1 | 1.37 µM |  |  | 3.2 | 20.1 |  | 0.495 µM |  | 
21 | Clc1ccc(N2CCN(CCCOc3ccccc3)CC2)cc1 |  |  |  | 130 | 79.8 |  |  |  | Ki (D(4) dopamine receptor; read-out: pKi (converted)): 0.0055 µM; Ki (D(3) dopamine receptor; read-out: pKi (converted)): 0.794 µM
22 | Fc1ccc(OCCCN2CCC(c3ccc(Cl)cc3)CC2)cc1 | 0.867 µM |  |  | 73.3 | 4.3 |  | 0.126 µM |  | 
23 | Fc1ccc2c(c1)CC(CCN1CCN(c3ccc(Cl)cc3)CC1)C2 (centres undefined) |  | 1.42 µM | 0.013 µM |  |  | 2.77 µM | 0.837 µM | < 50% | 
24 | Fc1ccc(CCCCN2CCN(c3ccc(Cl)cc3)CC2)cc1 | 1.76 µM |  |  | 33.5 | 36.4 |  | 0.589 µM |  | 
25 | Clc1ccc(N2CCCN(CCCc3cc4ccccc4o3)CC2)cc1 | 1.52 µM | 2.51 µM | 0.185 µM | 7.9 | 13.5 | 1.46 µM | 0.274 µM |  | 
26 | Fc1ccc(OCCCN2CCN(c3ncccn3)CC2)cc1 |  |  |  | 185 | 151 |  | 0.259 µM | < 50% | 
27 | Clc1ccc(N2CCN(CCc3cc4ccccc4o3)CC2)cc1 |  |  |  |  |  |  |  | < 50% | inhibition (D(1A) dopamine receptor): < 50%
28 | Clc1ccc(N2CCN(CCc3nc4ccccc4o3)CC2)cc1 |  |  | 1.41 µM | 0.6 |  | 0.85 µM |  | < 50% | inhibition (D(1A) dopamine receptor): < 50%
29 | c1cnc(N2CCN(CCCc3nc4ccccc4s3)CC2)nc1 |  |  | 0.0039 µM |  |  |  |  |  | Ki [3]: 0.283 µM; Ki [4]: 0.35 µM; Ki [5]: 0.28 µM; Ki [6]: 0.162 µM; pKi [6]: 6.79; Ki [7]: 0.342 µM
30 | Fc1ccc(CCCCN2CCN(c3ncccn3)CC2)cc1 | 3.81 µM |  |  |  |  |  | 0.134 µM |  | 
31 | c1cnc(N2CCN(CCCCc3nc4ccccc4s3)CC2)nc1 |  |  | 0.00084 µM |  |  |  |  |  | 
